Test results from ChEMBL document CHEMBL1128568, “Design and structure-activity relationships of C-terminal cyclic neurotensin fragment analogues” (J Med Chem, 1995).
pKi: −log10 of the molar value. Non-standard residues stand in square brackets, D forms with d. Residues, ends and D or L forms follow the SMILES beside them. NMeR = CN[C@@H](CCCNC(=N)N)C(=O)O; Tle = CC(C)(C)[C@H](N)C(=O)O

Test: Binding affinity against neurotensin receptor.
Summary of the method: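 Neonatal (10-day postnatal) mouse brain membranes, cerebellum removed, washed by repeated 100000g spins in 5 mM Tris pH 7.5, resuspended 1 g wet weight/mL in 50 mM Tris pH 7.4 with BSA, bacitracin, EDTA, phenanthroline, PMSF. Competition against [3H]NT (0.20 nM final) or [125I-Tyr3]NT (0.21 nM final), 30 min at 25 °C. Separation by filtration on PEI-soaked GF/B filters. Nonspecific binding with 1 μM NT.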

Row | pKi | Structure (SMILES)
1 | < 5.00 | CC(C)C[C@H](NC(=O)[C@@H](N)CCC(=O)O)C(=O)N[C@@H](Cc1ccc(O)cc1)C(=O)N[C@@H](CCC(=O)O)C(=O)N[C@@H](CC(N)=O)C(=O)N[C@@H](CCCCN)C(=O)N1CCC[C@H]1C(=O)N1C(=O)[C@H](CCC(=O)O)NC(=O)[C@H](Cc2c[nH]c3ccccc23)NC(=O)[C@@H]2CCCN2C(=O)[C@H](CCCCN)NC(=O)[C@H]1CCCN=C(N)N
2 | 6.08 | CC(C)C[C@H](NC(=O)CCC[C@@H]1NC(=O)[C@H](Cc2c[nH]c3ccccc23)NC(=O)[C@@H]2CCCN2C(=O)[C@H](CCCCN)NC(=O)[C@H](CCCN=C(N)N)N(C(=O)[C@@H]2CCCN2C(=O)[C@H](CCCCN)NC(=O)[C@H](CC(N)=O)NC(=O)[C@H](CCC(=O)O)NC(=O)[C@H](Cc2ccc(O)cc2)NC(=O)[C@H](CC(C)C)NC(=O)[C@@H](N)CCC(=O)O)C1=O)C(=O)O
3 | 6.04 | CC(C)C[C@H](NC(=O)C[C@@H]1NC(=O)[C@H](Cc2c[nH]c3ccccc23)NC(=O)[C@@H]2CCCN2C(=O)[C@H](CCCCN)NC(=O)[C@@H](CCCN=C(N)N)N(C(=O)[C@@H]2CCCN2C(=O)[C@H](CCCCN)NC(=O)[C@H](CC(N)=O)NC(=O)[C@H](CCC(=O)O)NC(=O)[C@H](Cc2ccc(O)cc2)NC(=O)[C@H](CC(C)C)NC(=O)[C@@H](N)CCC(=O)O)C1=O)C(=O)O
4 | < 5.00 | CC(C)CC(NC(=O)CC[C@H]1NC(=O)[C@H](Cc2c[nH]c3ccccc23)NC(=O)[C@@H]2CCCN2C(=O)[C@H](CCCCN)NC(=O)[C@@H](CCCN=C(N)N)N(C(=O)[C@@H]2CCCN2C(=O)[C@H](CCCCN)NC(=O)[C@H](CC(N)=O)NC(=O)C(CCC(=O)O)NC(=O)[C@H](Cc2ccc(O)cc2)NC(=O)[C@H](CC(C)C)NC(=O)C(N)CCC(=O)O)C1=O)C(=O)O (stereo in doubt)
5 | 6.36 | CC(C)C[C@H](NC(=O)[C@@H](N)CCC(=O)O)C(=O)N[C@@H](Cc1ccc(O)cc1)C(=O)N[C@@H](CCC(=O)O)C(=O)N[C@@H](CC(N)=O)C(=O)N[C@@H](CCCCN)C(=O)N1CCC[C@H]1C(=O)N1C(=O)[C@H](CC(C)C)NC(=O)[C@H](C(C)(C)C)NC(=O)[C@H](Cc2ccc(O)cc2)NC(=O)[C@@H]2CCCN2C(=O)[C@H](CCCCN)NC(=O)[C@H]1CCCN=C(N)N
6 | 5.36 | CC(C)C[C@H](NC(=O)[C@H]1NC(=O)[C@H](Cc2c[nH]c3ccccc23)NC(=O)[C@H]2CCCN2C(=O)[C@H](NC(=O)[C@H](CCCN=C(N)N)N(C)C(=O)[C@@H]2CCCN2C(=O)[C@H](CCCCN)NC(=O)[C@H](CC(N)=O)NC(=O)[C@H](CCC(=O)O)NC(=O)[C@H](Cc2ccc(O)cc2)NC(=O)[C@H](CC(C)C)NC(=O)[C@@H](N)CCC(=O)O)C(C)(C)SSC1(C)C)C(=O)O
7 | 7.08 | CC(C)C[C@H](NC(=O)[C@H]1NC(=O)[C@H](Cc2c[nH]c3ccccc23)NC(=O)[C@H]2CCCN2C(=O)[C@H](NC(=O)[C@H](CCCN=C(N)N)N(C)C(=O)[C@@H]2CCCN2C(=O)[C@H](CCCCN)NC(=O)[C@H](CC(N)=O)NC(=O)[C@H](CCC(=O)O)NC(=O)[C@H](Cc2ccc(O)cc2)NC(=O)[C@H](CC(C)C)NC(=O)[C@@H](N)CCC(=O)O)CSSC1(C)C)C(=O)O
8 | 5.80 | CC(C)C[C@H](NC(=O)[C@@H](N)CCC(=O)O)C(=O)N[C@@H](Cc1ccc(O)cc1)C(=O)N[C@@H](CCC(=O)O)C(=O)N[C@@H](CC(N)=O)C(=O)N[C@@H](CCCCN)C(=O)N1CCC[C@H]1C(=O)N(C)[C@@H](CCCN=C(N)N)C(=O)N1C(=O)[C@H](CC(C)C)NC(=O)[C@@H](CCC(=O)O)NC(=O)[C@H](Cc2c[nH]c3ccccc23)NC(=O)[C@@H]2CCCN2C(=O)[C@@H]1CCCCN
9 | 9.17 | CC(C)C[C@H](NC(=O)[C@@H](NC(=O)[C@H](Cc1c[nH]c2ccccc12)NC(=O)[C@@H]1CCCN1C(=O)[C@H](CCCCN)NC(=O)[C@H](CCCN=C(N)N)N(C)C(=O)[C@@H]1CCCN1C(=O)[C@H](CCCCN)NC(=O)[C@H](CC(N)=O)NC(=O)[C@H](CCC(=O)O)NC(=O)[C@H](Cc1ccc(O)cc1)NC(=O)[C@H](CC(C)C)NC(=O)[C@@H](N)CCC(=O)O)C(C)(C)C)C(=O)O (H-ELYENKP[NMeR]KPW[Tle]L-OH)
10 | 6.60 | CC(C)C[C@H](NC(=O)[C@@H](N)CCC(=O)O)C(=O)N[C@@H](Cc1ccc(O)cc1)C(=O)N[C@@H](CCC(=O)O)C(=O)N[C@@H](CC(N)=O)C(=O)N[C@@H](CCCCN)C(=O)N1CCC[C@H]1C(=O)N1C(=O)[C@H](CCC(=O)NCC(=O)O)NC(=O)[C@H](Cc2c[nH]c3ccccc23)NC(=O)[C@@H]2CCCN2C(=O)[C@H](CCCCN)NC(=O)[C@H]1CCCN=C(N)N
11 | 6.39 | CC(C)C[C@H](NC(=O)[C@@H](N)CCC(=O)O)C(=O)N[C@@H](Cc1ccc(O)cc1)C(=O)N[C@@H](CCC(=O)O)C(=O)N[C@@H](CC(N)=O)C(=O)N[C@@H](CCCCN)C(=O)N1CCC[C@H]1C(=O)N1C(=O)[C@H](CC(C)C)NC(=O)[C@H](C(C)(C)C)NC(=O)[C@H](Cc2c[nH]c3ccccc23)NC(=O)[C@@H]2CCCN2C(=O)[C@H](CCCCN)NC(=O)[C@@H]1CCCN=C(N)N
12 | 6.09 | CC(C)C[C@H](NC(=O)[C@@H]1CSSC[C@@H](NC(=O)[C@H](CCCN=C(N)N)N(C)C(=O)[C@@H]2CCCN2C(=O)[C@H](CCCCN)NC(=O)[C@H](CC(N)=O)NC(=O)[C@H](CCC(=O)O)NC(=O)[C@H](Cc2ccc(O)cc2)NC(=O)[C@H](CC(C)C)NC(=O)[C@@H](N)CCC(=O)O)C(=O)N2CCC[C@@H]2C(=O)N[C@@H](Cc2c[nH]c3ccccc23)C(=O)N1)C(=O)O
13 | 6.59 | CC(=O)N(C(=O)[C@@H]1CCCN1C(=O)[C@H](CCCCN)NC(=O)[C@H](CC(N)=O)NC(=O)[C@H](CCC(=O)O)NC(=O)[C@H](Cc1ccc(O)cc1)NC(=O)[C@H](CC(C)C)NC(=O)[C@@H](N)CCC(=O)O)[C@@H](CCCN=C(N)N)C(=O)N[C@@H](CCCCN)C(=O)N1CCC[C@H]1C(=O)N[C@@H](Cc1c[nH]c2ccccc12)C(=O)N[C@@H](CCC(N)=O)C(=O)N[C@@H](CC(C)C)C(=O)O
14 | 5.60 | CC(C)C[C@H](NC(=O)[C@@H](N)CCC(=O)O)C(=O)N[C@@H](Cc1ccc(O)cc1)C(=O)N[C@@H](CCC(=O)O)C(=O)N[C@@H](CC(N)=O)C(=O)N[C@@H](CCCCN)C(=O)N1CCC[C@H]1C(=O)N(C)[C@@H](CCCN=C(N)N)C(=O)N1C(=O)[C@H](CC(C)C)NC(=O)[C@@H](CCC(=O)O)NC(=O)[C@H](Cc2c[nH]c3ccccc23)NC(=O)[C@@H]2CCCN2C(=O)[C@H]1CCCCN
15 | < 5.00 | CC(C)C[C@H](NC(=O)CC[C@@H]1NC(=O)[C@H](Cc2c[nH]c3ccccc23)NC(=O)[C@@H]2CCCN2C(=O)[C@H](C)NC(=O)[C@@H](CCCN=C(N)N)N(C(=O)[C@@H]2CCCN2C(=O)[C@H](CCCCN)NC(=O)[C@H](CC(N)=O)NC(=O)[C@H](CCC(=O)O)NC(=O)[C@H](Cc2ccc(O)cc2)NC(=O)[C@H](CC(C)C)NC(=O)[C@@H](N)CCC(=O)O)C1=O)C(=O)O
16 | < 5.00 | CC(C)C[C@H](NC(=O)[C@H](CCC(=O)O)NC(=O)[C@H](Cc1c[nH]c2ccccc12)NC(=O)[C@@H]1CCCN1C(=O)[C@H](CCCCN)NC(=O)[C@H](CCCN=C(N)N)N(C)C(=O)[C@@H]1CCCN1C(=O)[C@H](CCCCN)NC(=O)[C@H](CC(N)=O)NC(=O)[C@H](CCC(=O)O)NC(=O)[C@H](Cc1ccc(O)cc1)NC(=O)[C@H](CC(C)C)NC(=O)[C@@H](N)CCC(=O)O)C(=O)O (H-ELYENKP[NMeR]KPWEL-OH)
17 | 6.11 | CC(C)C[C@H](NC(=O)[C@@H](N)CCC(=O)O)C(=O)N[C@@H](Cc1ccc(O)cc1)C(=O)N[C@@H](CCC(=O)O)C(=O)N[C@@H](CC(N)=O)C(=O)N[C@@H](CCCCN)C(=O)N1CCC[C@H]1C(=O)N(C)[C@@H](CCCN=C(N)N)C(=O)N1C(=O)[C@H](CC(C)C)NC(=O)[C@H](CCC(=O)O)NC(=O)[C@H](Cc2c[nH]c3ccccc23)NC(=O)[C@@H]2CCCN2C(=O)[C@@H]1CCCCN
18 | 7.80 | CC(C)C[C@H](NC(=O)CC[C@@H]1NC(=O)[C@H](Cc2c[nH]c3ccccc23)NC(=O)[C@@H]2CCCN2C(=O)[C@H](CCCCN)NC(=O)[C@@H](CCCN=C(N)N)N(C(=O)[C@@H]2CCCN2C(=O)[C@H](CCCCN)NC(=O)[C@H](CC(N)=O)NC(=O)[C@H](CCC(=O)O)NC(=O)[C@H](Cc2ccc(O)cc2)NC(=O)[C@H](CC(C)C)NC(=O)[C@@H](N)CCC(=O)O)C1=O)C(=O)O
19 | 7.55 | CC(C)CC(NC(=O)CC[C@@H]1NC(=O)[C@H](Cc2c[nH]c3ccccc23)NC(=O)[C@@H]2CCCN2C(=O)[C@H](CCCCN)NC(=O)[C@H](CCCN=C(N)N)N(C)C(=O)CN(C(=O)[C@@H]2CCCN2C(=O)[C@H](CCCCN)NC(=O)[C@H](CC(N)=O)NC(=O)[C@H](CCC(=O)O)NC(=O)[C@H](Cc2ccc(O)cc2)NC(=O)[C@H](CC(C)C)NC(=O)[C@@H](N)CCC(=O)O)C1=O)C(=O)O (some centres undefined)
